Test results published in ChEMBL document CHEMBL1629563, “Pharmacokinetic and safety evaluation of BILR 355, a second-generation nonnucleoside reverse transcriptase inhibitor, in healthy volunteers” (Antimicrob Agents Chemother, 2008).

What was measured:
[1] = Apparent volume of distribution at steady state in high fat fed healthy human at 50 mg, po administered as single dose coadministered with 100 mg of ritonavir; format: ADME, organism-based; details: in vivo, read-out: Vss/F
In short: (§1)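 Fed cohort: healthy males ate an FDA-recipe high-fat breakfast (about 150/250/500-600 cal from protein/carbohydrate/fat) 30 min before a 50 mg oral dose of BILR 355 in PEG solution. Ritonavir 100 mg was given 10 h before and with the dose. Plasma was sampled over 144 h and assayed by LC-MS/MS. Noncompartmental analysis gave Cmax and Vz/F. Vss/F = CL/F·(MRTp.o. − 1/Ka).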

[2] = Apparent volume of distribution at steady state in healthy human at 75 mg, po administered as single dose coadministered with 100 mg of ritonavir; format: ADME, organism-based; details: in vivo, read-out: Vss/F
In short: (§2)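 Healthy male volunteers, fasted overnight, got one oral dose of BILR 355 in PEG solution with 200 ml water. Ritonavir 100 mg was given 10 h before and again with the dose. Plasma was sampled (EDTA) from predose to 144 h and assayed by validated LC-MS/MS. Cmax and Vz/F came from noncompartmental analysis. Vss/F = CL/F·(MRTp.o. − 1/Ka), with Ka from compartmental modelling.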

Homo sapiens [3] = assay: Toxicity in healthy human assessed as occurrence of increase in alanine aminotransferase level at 50 mg, po administered as single dose relative to control; format: organism-based; details: in vivo
[4] = Apparent oral clearance in healthy human at 100 mg, po administered as single dose; format: ADME, organism-based; details: in vivo
In short: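 Healthy male volunteers, six active plus two placebo per dose group, single oral dose in PEG solution with 200 ml water after overnight fast; breakfast 60 to 90 min post-dose. EDTA plasma sampled predose to 144 h. Assayed by validated LC-MS/MS after protein precipitation. Noncompartmental analysis, AUC by linear up/log down trapezoidal rule; Vss = CL/F·(MRTp.o. − 1/Ka).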

[5] = AUC (0 to infinity) in healthy human at 25 mg, po administered as single dose coadministered with 100 mg of ritonavir; format: ADME, organism-based; parameters: dose 25 mg, route oral, time infinity; details: plasma
In short: (§3)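 Healthy male volunteers, fasted. Ritonavir 100 mg given 10 h before and again together with single oral BILR 355 in PEG solution. EDTA plasma sampled predose to 144 h. LC-MS/MS assay after protein precipitation. Noncompartmental analysis, AUC by linear up/log down trapezoidal rule; Vss = CL/F·(MRTp.o. − 1/Ka).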

Homo sapiens [6] = assay: Toxicity in healthy human assessed as occurrence of neurological eyelid disorder at 1 mg, po administered as single dose relative to control; format: organism-based; details: in vivo
[7] = Mean residence time in healthy human at 87.5 mg, po administered as single dose coadministered with 100 mg of ritonavir; format: ADME, organism-based; details: in vivo
[8] = Apparent volume of distribution in terminal phase in healthy human at 50 mg, po administered as single dose coadministered with 100 mg of ritonavir; format: ADME, organism-based; details: in vivo, read-out: Vz/F; in short: as §2
[9] = Apparent volume of distribution in terminal phase in high fat fed healthy human at 50 mg, po administered as single dose coadministered with 100 mg of ritonavir; format: ADME, organism-based; details: in vivo, read-out: Vz/F; in short: as §1
[10] = Mean residence time in healthy human at 100 mg, po administered as single dose; format: ADME, organism-based; details: in vivo
Homo sapiens [11] = assay: Toxicity in healthy human assessed as occurrence of fatigue at 12.5 mg, po administered as single dose coadministered with 100 mg of ritonavir; format: organism-based; details: in vivo
[12] = Renal clearance in healthy human at 5 mg, po administered as single dose coadministered with 100 mg of ritonavir by high-pressure liquid chromatography-tandem mass spectrometry/mass spectrometry method; format: ADME, organism-based, Kidney; details: in vivo, read-out: CL_renal (converted)
[13] = Drug excretion in healthy human urine assessed as unchanged drug at 5 mg, po administered as single dose coadministered with 100 mg of ritonavir by high-pressure liquid chromatography-tandem mass spectrometry/mass spectrometry method; format: ADME, organism-based; details: read-out: Drug uptake
In short: (§4)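 Ritonavir 100 mg was given 10 h before and with one oral dose of BILR 355 in PEG solution. Urine was collected by weight as predose blank, then 0-6, 6-24 and 24-72 h, stored at −20°C and assayed by LC-MS/MS. fe = unchanged drug excreted (Ae) as a percentage of dose. Line 50: high-fat breakfast 30 min before dosing.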

[14] = AUC (0 to last) in healthy human at 87.5 mg, po administered as single dose coadministered with 100 mg of ritonavir; format: ADME, organism-based; parameters: dose 87.5 mg, route oral, time 0 - last; details: plasma; in short: as §3
Homo sapiens [15] = assay: Toxicity in healthy human assessed as occurrence of frequent bowel movements at 50 mg, po administered as single dose relative to control; format: organism-based; details: in vivo
Homo sapiens [16] = assay: Toxicity in healthy human assessed as occurrence of frequent bowel movements at 75 mg, po administered as single dose relative to control; format: organism-based; details: in vivo
[17] = Drug excretion in healthy human urine assessed as unchanged drug at 62.5 mg, po administered as single dose coadministered with 100 mg of ritonavir by high-pressure liquid chromatography-tandem mass spectrometry/mass spectrometry method; format: ADME, organism-based; details: read-out: Drug uptake; in short: as §4
Homo sapiens [18] = assay: Toxicity in healthy human assessed as occurrence of abdominal pain at 1 mg, po administered as single dose relative to control; format: organism-based, Abdomen; details: in vivo
[19] = Drug excretion in healthy human urine assessed as unchanged drug at 12.5 mg, po administered as single dose coadministered with 100 mg of ritonavir by high-pressure liquid chromatography-tandem mass spectrometry/mass spectrometry method; format: ADME, organism-based; details: read-out: Drug uptake; in short: as §4
Homo sapiens [20] = assay: Toxicity in healthy human assessed as occurrence of herpes simplex at 12.5 mg, po administered as single dose relative to control; format: organism-based; details: in vivo
[21] = Renal clearance in healthy human at 75 mg, po administered as single dose by high-pressure liquid chromatography-tandem mass spectrometry/mass spectrometry method; format: ADME, organism-based, Kidney; details: in vivo, read-out: CL_renal (converted)
[22] = Apparent volume of distribution at steady state in healthy human at 37.5 mg, po administered as single dose coadministered with 100 mg of ritonavir; format: ADME, organism-based; details: in vivo, read-out: Vss/F; in short: as §2
Homo sapiens [23] = assay: Toxicity in healthy human assessed as occurrence of fatigue at 75 mg, po administered as single dose relative to control; format: organism-based; details: in vivo
[24] = Mean residence time in healthy human at 5 mg, po administered as single dose; format: ADME, organism-based; details: in vivo
Homo sapiens [25] = assay: Toxicity in healthy human assessed as occurrence of neurological eyelid disorder at 75 mg, po administered as single dose relative to control; format: organism-based; details: in vivo
[26] = Apparent volume of distribution in terminal phase in healthy human at 75 mg, po administered as single dose coadministered with 100 mg of ritonavir; format: ADME, organism-based; details: in vivo, read-out: Vz/F; in short: as §2
Homo sapiens [27] = assay: Toxicity in healthy human assessed as occurrence of maculopapular rash at 37.5 mg, po administered as single dose coadministered with 100 mg of ritonavir; format: organism-based; details: in vivo
Homo sapiens [28] = assay: Toxicity in healthy human assessed as occurrence of fatigue at 75 mg, po administered as single dose coadministered with 100 mg of ritonavir; format: organism-based; details: in vivo
Homo sapiens [29] = assay: Toxicity in healthy human assessed as occurrence of aphthous stomatitis at 62.5 mg, po administered as single dose coadministered with 100 mg of ritonavir; format: organism-based; details: in vivo
[30] = Half life in healthy human at 50 mg, po administered as single dose coadministered with 100 mg of ritonavir; format: ADME, organism-based; details: in vivo
Homo sapiens [31] = assay: Ratio of Cmax in human at 25 mg, po in presence of 100 mg of ritonavir to Cmax in human at 25 mg, po; format: ADME, organism-based; details: in vivo

CCN1c2ncc(CCOc3cc[n+]([O-])c4ccccc34)cc2C(=O)N(C)c2cccnc21 [BILR 355]
Vd/F [1]: 81.4 L | Vd/F [2]: 105 L | Activity (Homo sapiens [3]): 0% | CL/F [4]: 1320 mL/min | AUC(0-inf) [5]: 4340 ng·h/mL | Activity (Homo sapiens [6]): 0% | MRT [7]: 14.6 h | Vd/F [8]: 129 L | Vd/F [9]: 100 L | MRT [10]: 2.23 h | Activity (Homo sapiens [11]): 0% | CL renal [12]: 6.03 mL/min | dose excreted [13]: 4.78% | AUC(0-t) [14]: 11700 ng·h/mL | Activity (Homo sapiens [15]): 0% | Activity (Homo sapiens [16]): 16.7% | dose excreted [17]: 5.05% | Activity (Homo sapiens [18]): 0% | dose excreted [19]: 6.37% | Activity (Homo sapiens [20]): 0% | CL renal [21]: 10.2 mL/min | Vd/F [22]: 105 L | Activity (Homo sapiens [23]): 16.7% | MRT [24]: 7.74 h | Activity (Homo sapiens [25]): 16.7% | Vd/F [26]: 108 L | Activity (Homo sapiens [27]): 16.7% | Activity (Homo sapiens [28]): 0% | Activity (Homo sapiens [29]): 0% | half-life [30]: 11.5 h | Ratio (Homo sapiens [31]): 5.4
